The source of these data is ChEMBL document CHEMBL4390648, “Chemical synthesis, crystal structure, versatile evaluation of their biological activities and molecular simulations of novel pyrithiobac derivatives” (Eur J Med Chem, 2019).

Broadly, the inhibition is the drop in the measured response relative to a control, in per cent. A word on the MIC: it is the lowest concentration that inhibits growth of the organism. For orientation: IC50 means the concentration at which inhibition is half-maximal. A higher IC50 goes with a need for much substance. In general, CC50 refers to the concentration at which the toxic effect on the cells reaches its halfway point. A word on the mortality: it is the share of the test organisms that died.

Structures are written as SMILES. In brackets after ≈: the same amount, converted by molar mass. Activity calls are given as the source filed them. The rule behind the calls is not given here. Some results are limits rather than exact numbers.

Data set [1] relates to Arabidopsis thaliana. Briefly: Inhibition of Arabidopsis thaliana AHAS catalytic subunit using pyruvate as substrate at 10 uM measured after 30 mins by colorimetric method relative to control. Summed up: (§1)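 Colorimetric assay in 50 mM potassium phosphate pH 7.0 with 50 mM pyruvate, 1 mM thiamine diphosphate, 10 mM MgCl2 and 10 μM FAD. Incubated 30 min at 37 °C for plant AHAS and 30 °C for fungal AHAS. Acetolactate formed was then quantified.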

The subject of data set [2] is Brassica rapa subsp. oleifera. Briefly: Herbicidal activity against Brassica campestris L assessed as inhibition of rape root growth at 100 mg/l root growth incubated for 48 hrs relative to control. Type of data set: functional. Put shortly:
(§2)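 Rape seeds soaked in distilled water for 4 h, then placed on filter paper wetted with inhibitor solution, 15 seeds per 6-cm dish. Germinated in the dark at 28 °C for 48 h. Mean length of 10 roots per plate measured.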

For data set [3], the system named is Candida albicans. Briefly: Antifungal activity against Candida albicans isolate 17 grown in RPMI 1640 medium incubated for 24 hrs by microdilution method. To be noted: isolate 17, 24 h. Type of data set: functional. Summed up: (§3)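 C. albicans standard strain SC5314 and clinical isolates g5 and 17# tested by broth microdilution in YNB or RPMI 1640 medium. Plates incubated at 35 °C for up to 72 h, with visual readings taken at 24 h. MIC taken as the lowest concentration preventing visible growth.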

Data set [4] concerns Candida albicans. Briefly: Inhibition of Candida albicans AHAS catalytic subunit at 10 uM using pyruvate as substrate measured after 30 mins by colorimetric method relative to control. Put shortly:
as §1

In data set [5] the test system is Arabidopsis thaliana. Briefly: Inhibition of Arabidopsis thaliana AHAS catalytic subunit using pyruvate as substrate at 100 uM measured after 30 mins by colorimetric method relative to control. Put shortly:
as §1

For data set [6], the system named is Candida albicans. Briefly: Inhibition of Candida albicans AHAS catalytic subunit at 100 uM using pyruvate as substrate measured after 30 mins by colorimetric method relative to control. Summed up: as §1
The nature of data set [7]: Inhibition of SARS coronavirus M protease using AVLQSGFRKK as substrate by FRET assay. More on the design: species or system Severe acute respiratory syndrome-related coronavirus. Summed up: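 Purified SARS-CoV Mpro assayed by FRET. Protein, compound and substrate were preheated at 37 °C and oscillated. Fluorescence (ex 320/em 405 nm) was read every 5 s for 200 reads. IC50 from V0/V = 1+[I]/IC50.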

Data set [8] has as its system Tobacco mosaic virus. Briefly: Antiviral activity against Tobacco mosaic virus inoculated in Nicotiana tabacum leaves assessed as passivation by measuring local lesion numbers at 100 mg/l pre-incubated with virus for 30 mins followed by inoculation and measured up to 4 days. Type of data set: functional. Summed up: (§4)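 Passivation assay: TMV mixed with an equal volume of compound solution for 30 min, then rubbed onto the left half of N. tabacum L. leaves. The right half received virus mixed with solvent as control. Local lesions counted 3–4 days after inoculation. Compounds tested at 500 or 100 mg/L.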

The subject of data set [9] is Candida albicans. Briefly: Antifungal activity against Candida albicans SC5314 grown in RPMI 1640 medium incubated for 24 hrs by microdilution method. Type of data set: functional. The following applies: SC5314, 24 h. Summed up: as §3
For orientation: In broth dilution the organism is exposed to a series of concentrations in liquid medium.

Data set [10] can be described thus: Cytotoxicity against HEK293T cells assessed as reduction in cell growth incubated for 48 hrs by MTT assay. Type of data set: cell-based, HEK-293T. To be noted: human. Summed up:
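293T cells in logarithmic phase seeded at 12000 cells/well overnight, then exposed to a range of compound concentrations for 48 h. MTT added for a further 4 h, formazan dissolved in DMSO, and OD570 read. CC50 is the concentration reducing viability by 50%.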

For data set [11], the system named is Botryosphaeria berengeriana. Briefly: Antifungal activity against Physalospora pyricola assessed as reduction in growth at 50 mg/l by mycelium growth rate method relative to control. Type of data set: functional. Summed up:
(§5)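 Mycelium growth rate method against S. sclerotiorum, P. capsici, P. piricola, R. cerealis, W. anthracnose and R. bakanae. Each compound tested at 50 mg/L, with chlorothalonil and PTB as controls. Relative inhibitory ratio (%) calculated from mycelial growth.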

The test system of data set [12] is Sclerotinia sclerotiorum. Briefly: Antifungal activity against Sclerotinia sclerotiorum assessed as reduction in growth at 50 mg/l by mycelium growth rate method relative to control. Type of data set: functional. Put shortly:
as §5

Data set [13] concerns Colletotrichum. Briefly: Antifungal activity against Colletotrichum (W. anthracnose) assessed as reduction in growth at 50 mg/l by mycelium growth rate method relative to control. Type of data set: functional. Summed up:
as §5

Data set [14] has as its system Fusarium fujikuroi. Briefly: Antifungal activity against Gibberella fujikuroi assessed as reduction in growth at 50 mg/l by mycelium growth rate method relative to control. Type of data set: functional. Put shortly:
as §5

In data set [15] the test system is Candida albicans. Briefly: Antifungal activity against Candida albicans isolate 17 grown in YNB medium incubated for 24 hrs by microdilution method. Type of data set: functional. The following applies: isolate 17, 24 h. Summed up:
as §3

The test system of data set [16] is Ceratobasidium cereale. Briefly: Antifungal activity against Rhizoctonia cerealis assessed as reduction in growth at 50 mg/l by mycelium growth rate method relative to control. Type of data set: functional. Summed up:
as §5

Data set [17] has as its system Phytophthora capsici. Briefly: Antifungal activity against Phytophthora capsici assessed as reduction in growth at 50 mg/l by mycelium growth rate method relative to control. Type of data set: functional. Summed up:
as §5

Data set [18] concerns Severe acute respiratory syndrome-related coronavirus. Briefly: Inhibition of SARS coronavirus M protease using AVLQSGFRKK as substrate at 20 uM by FRET assay relative to control. Summed up: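 Purified SARS-CoV Mpro assayed by FRET. Protein, compound and substrate were preheated at 37 °C and oscillated. Fluorescence (ex 320/em 405 nm) was read every 5 s for 200 reads.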

Data set [19] deals with Mythimna separata. Briefly: Insecticidal activity against Mythimna separata assessed as larval mortality at 600 mg/l by leaf-dip method. Type of data set: functional.
Data set [20] concerns Candida albicans. Briefly: Antifungal activity against Candida albicans isolate g5 grown in YNB medium incubated for 24 hrs by microdilution method. Type of data set: functional. To be noted: isolate g5, 24 h. Summed up:
as §3

In data set [21] the test system is Tobacco mosaic virus. Briefly: Antiviral activity against Tobacco mosaic virus inoculated in Nicotiana tabacum leaves assessed as passivation by measuring local lesion numbers at 500 mg/l pre-incubated with virus for 30 mins followed by inoculation and measured up to 4 days. Type of data set: functional. Summed up:
as §4

Data set [22] concerns Brassica rapa subsp. oleifera. Briefly: Herbicidal activity against Brassica campestris L assessed as inhibition of rape root growth at 10 mg/l root growth incubated for 48 hrs relative to control. Type of data set: functional. Summed up: as §2
For data set [23], the system named is Candida albicans. Briefly: Antifungal activity against Candida albicans isolate g5 grown in RPMI 1640 medium incubated for 24 hrs by microdilution method. Type of data set: functional. The following applies: isolate g5, 24 h. Put shortly: as §3
The test system of data set [24] is Candida albicans. Briefly: Antifungal activity against Candida albicans SC5314 grown in YNB medium incubated for 24 hrs by microdilution method. Type of data set: functional. To be noted: SC5314, 24 h. Summed up:
as §3

For data set [25], the system named is SARS coronavirus M protease. Briefly: Selectivity index, ratio of CC50 for HEK293T cells to IC50 for SARS coronavirus M protease. Type of data set: toxicity. To be noted: human, read-out: Ratio CC50/IC50. Summed up: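 Medium discarded, DMSO added, OD570 read; CC50 is the concentration cutting viability by 50%. IC50 from the 37 °C Mpro FRET assay (ex 320/em 405 nm) via V0/V = 1+[I]/IC50.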

In data set [26] the test system is Mythimna separata. Briefly: Insecticidal activity against Mythimna separata assessed as larval mortality at 10 mg/l by leaf-dip method. Type of data set: functional.

Turning to `COc1nc(OC)nc(Sc2ccc(F)cc2C#N)n1`, the inhibition was determined as 59.2% in data set [1]; 36.4% in data set [4]; 71.2% in [5]; 85.1% in data set [6]; 100% in data set [18]. In addition, the “inhibition (INH)” value in [2] is reported as 60.3%; in data set [22] it was 4.6%. Besides, the MIC in [3] is 100 µg/mL (≈ 342 µM); in [9], 100 µg/mL (≈ 342 µM); in data set [15], 25 µg/mL (≈ 85.5 µM); in data set [20] it was 50 µg/mL (≈ 171 µM); in data set [23], 100 µg/mL (≈ 342 µM); in data set [24], 50 µg/mL (≈ 171 µM). Also, in data set [7], the IC50 came out at 4.47 µM. The inhibition result in [8] was “inactive”. The CC50 at 48 h in [10] was over 200 µM. The inhibition at 50 µg/mL in [11] came to 75%; in data set [12], 33.3%; in data set [13] it was 40.5%; in data set [14] it was 33.3%; in [16] it was 57.1%; in [17], 25%. Besides, the mortality at 600 µg/mL in data set [19] came out at 20%. For the same compound, the inhibition at 500 µg/mL in [21] stood at 26.4%. The selectivity ratio in data set [25] stood at 44.5.

On to `CNC(=O)c1cc(Cl)cc(C)c1NC(=O)c1cc(Br)nn1-c1ncccc1Cl` [CHLORANTRANILIPROLE], for which, in [26], the mortality at 10 µg/mL turned out to be 100%.
